According to ChEMBL document CHEMBL4196009, “Novel vitexin-inspired scaffold against leukemia” (Eur J Med Chem, 2018):
Activity calls are given as the source filed them. No cut-off for these calls is given here.

Key:
[1] = target: T1, Retinoblastoma-associated protein (Homo sapiens) (UniProt P06400); assay: Inhibition of Rb phosphorylation in human KOPN8 cells assessed as ratio of phosphorylated Rb to total Rb levels at 100 uM pre-treated with NAC for 1 hr and measured after 24 hrs by Western blot analysis relative to control; assay type: cell-based
T1 sequence (whole entry): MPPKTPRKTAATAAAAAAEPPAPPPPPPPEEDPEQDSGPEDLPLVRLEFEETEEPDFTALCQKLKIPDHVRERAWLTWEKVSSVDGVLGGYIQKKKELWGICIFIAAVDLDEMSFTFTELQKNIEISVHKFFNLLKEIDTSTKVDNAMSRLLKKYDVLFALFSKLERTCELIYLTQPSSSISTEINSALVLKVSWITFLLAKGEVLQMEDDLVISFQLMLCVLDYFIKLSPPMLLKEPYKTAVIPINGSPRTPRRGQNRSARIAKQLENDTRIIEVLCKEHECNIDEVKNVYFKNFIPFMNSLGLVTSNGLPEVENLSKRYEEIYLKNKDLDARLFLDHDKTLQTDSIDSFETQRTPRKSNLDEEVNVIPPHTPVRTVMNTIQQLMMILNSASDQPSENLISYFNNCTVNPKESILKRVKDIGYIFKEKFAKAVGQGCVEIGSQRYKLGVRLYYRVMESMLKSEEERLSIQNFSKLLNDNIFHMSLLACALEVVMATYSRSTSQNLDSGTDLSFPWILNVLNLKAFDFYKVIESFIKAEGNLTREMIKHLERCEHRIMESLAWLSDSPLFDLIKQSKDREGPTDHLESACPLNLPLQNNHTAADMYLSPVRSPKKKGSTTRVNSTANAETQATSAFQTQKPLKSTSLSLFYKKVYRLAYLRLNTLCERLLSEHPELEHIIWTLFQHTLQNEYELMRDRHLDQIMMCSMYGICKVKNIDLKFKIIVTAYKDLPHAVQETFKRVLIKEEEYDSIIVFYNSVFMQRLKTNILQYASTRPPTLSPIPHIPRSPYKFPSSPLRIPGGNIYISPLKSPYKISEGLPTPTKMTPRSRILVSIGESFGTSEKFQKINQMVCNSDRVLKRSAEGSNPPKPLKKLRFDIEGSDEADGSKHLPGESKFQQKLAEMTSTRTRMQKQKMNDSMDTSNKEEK
Method in brief: (§1)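 KOPN-8 pre-B ALL cells were treated for 3 h and 24 h, with or without N-acetyl cysteine added to a parallel set of cells as an antioxidant/ROS quencher. Lysates were analysed by Western blot for phosphorylated Rb and total Rb. The same blots also probed PARP cleavage, Mcl-1, Ser-2-phosphorylated RNAPII CTD and cMyc.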

MDA-MB-231 [2] = assay: Cell cycle arrest in human MDA-MB-231 cells assessed as accumulation at G0/G1 phase at 20 uM after 24 hrs by propidium iodide staining-based flow cytometry (reference value: 70.47%); assay type: functional
KOPN-8 [3] = assay: Induction of apoptosis in human KOPN8 cells assessed as effect on Mcl-1 level at 100 uM pre-treated with NAC for 1 hr and measured after 3 hrs by Western blot analysis relative to control; assay type: functional
Method in brief: (§2)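 KOPN-8 cells were exposed to compound for 3 h and 24 h, with or without N-acetylcysteine added to a parallel set as antioxidant. Lysates were analysed by Western blot for cleaved PARP, Mcl-1, Ser-2-phosphorylated RNAPII CTD, cMyc, total Rb and pRb. Signals were compared against controls for dose-dependent change.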

Homo sapiens [4] = organism: Homo sapiens; assay: Inhibition of RNA polymerase 2 C-terminal domain phosphorylation at Ser2 residue in human KOPN8 cells at 100 uM pre-treated with NAC for 1 hr and measured after 3 hrs by Western blot analysis relative to control; assay type: cell-based; method in brief: as §2
KOPN-8 [5] = assay: Effect on c-Myc expression in human KOPN8 cells at 100 uM after 3 hrs by Western blot analysis relative to control; assay type: functional
Method in brief: (§3)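 KOPN-8 cells were treated at 10–100 µM final, with or without N-acetylcysteine co-addition, for 3 h and 24 h. Lysates were analysed by Western blot for PARP cleavage, Mcl-1, phospho-Ser2 RNAPII CTD, c-Myc, total Rb and pRb. Levels are relative to the vehicle control.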

KOPN-8 [6] = assay: Effect on c-Myc expression in human KOPN8 cells at 10 uM pre-treated with NAC for 1 hr and measured after 24 hrs by Western blot analysis relative to control; assay type: functional
MCF7 = assay: Induction of oxidative stress in human MCF7 cells transfected with mRuby-Mito-7 with fugene assessed as increase in intracellular total ROS levels at 50 uM treated 30 mins post NAC addition measured after 1 hr by fluorimetric analysis; assay type: functional, cell-based
Method in brief: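 MCF-7 cells carried an mRuby-Cox8A mitochondrial label. They were exposed to 50 of compound, alone or together with 50 of N-acetylcysteine, for 1 h. Cells were then stained with CellROX green (ex/em 485/520 nm) plus Hoechst 33342 nuclear stain. Total and mitochondrial ROS fluorescence was imaged in live cells and quantified relative to control.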

Homo sapiens [7] = organism: Homo sapiens; assay: Inhibition of RNA polymerase 2 C-terminal domain phosphorylation at Ser2 residue in human KOPN8 cells at 100 uM after 3 hrs by Western blot analysis relative to control; assay type: cell-based; method in brief: as §2
[8] = target: T1, Retinoblastoma-associated protein (Homo sapiens); assay: Inhibition of Rb phosphorylation in human KOPN8 cells assessed as ratio of phosphorylated Rb to total Rb levels at 100 uM pre-treated with NAC for 1 hr and measured after 3 hrs by Western blot analysis relative to control; assay type: cell-based; method in brief: as §1
KOPN-8 [9] = assay: Induction of apoptosis in human KOPN8 cells assessed as effect on Mcl-1 level at 10 uM after 24 hrs by Western blot analysis relative to control; assay type: functional; method in brief: as §3
[10] = target: T1, Retinoblastoma-associated protein (Homo sapiens); assay: Inhibition of Rb phosphorylation in human KOPN8 cells after 24 hrs by Western blot analysis; assay type: cell-based; method in brief: as §2
KOPN-8 [11] = assay: Induction of apoptosis in human KOPN8 cells assessed as effect on Mcl-1 level at 100 uM pre-treated with NAC for 1 hr and measured after 24 hrs by Western blot analysis relative to control; assay type: functional; method in brief: as §2
KOPN-8 [12] = assay: Cell cycle arrest in human KOPN8 cells assessed as accumulation at G0/G1 phase at 5 uM after 24 hrs by propidium iodide staining-based flow cytometry (reference value: 24.77%); assay type: functional
Method in brief: (§4)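 KOPN-8 cells treated 24 h alongside a DMSO vehicle and a staurosporine (2.0 µM) positive control. Apoptosis was scored by FITC Annexin V / propidium iodide flow cytometry with quadrant gating (early, late apoptotic). DNA content was measured by PI staining to give the percentage of cells in G0/G1, S and G2/M. Groups were compared by t-test; error bars are SD.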

MDA-MB-231 [13] = assay: Cell cycle arrest in human MDA-MB-231 cells assessed as accumulation at G0/G1 phase at 5 uM after 24 hrs by propidium iodide staining-based flow cytometry (reference value: 70.47%); assay type: functional
KOPN-8 [14] = assay: Effect on c-Myc expression in human KOPN8 cells at 0.5 uM after 24 hrs by Western blot analysis relative to control; assay type: functional
KOPN-8 [15] = assay: Cell cycle arrest in human KOPN8 cells assessed as accumulation at G2/M phase at 5 uM after 24 hrs by propidium iodide staining-based flow cytometry (reference value: 9.67%); assay type: functional; method in brief: as §4
SUP-B15 = assay: Induction of apoptosis in human SUP-B15 cells assessed as early apoptotic cells at 5 uM after 24 hrs by Annexin V-FITC/propidium iodide staining-based flow cytometry (reference value: 0.1%); assay type: functional

fold change (FC) [1] | fold change (FC) [8] | inhibition [10] | SMILES | Activity (MDA-MB-231 [2]) [%] | fold change (FC) (KOPN-8 [3]) | fold change (FC) (Homo sapiens [4]) | fold change (FC) (KOPN-8 [5]) | fold change (FC) (KOPN-8 [6]) | Activity (MCF7) | fold change (FC) (Homo sapiens [7]) | fold change (FC) (KOPN-8 [9]) | fold change (FC) (KOPN-8 [11]) | Activity (KOPN-8 [12]) [%] | Activity (MDA-MB-231 [13]) [%] | fold change (FC) (KOPN-8 [14]) | Activity (KOPN-8 [15]) [%] | Activity (SUP-B15) [%]
1.2 | 1.1 | Dose-dependent effect | COc1ccc(-c2c(I)c(=O)c3c(OC)cc(OC)cc3n2S(=O)(=O)c2ccc(OC)cc2)cc1 | 66.22 | 0.5 | 1.6 | 0.2 | 1.3 | inactive | 1.4 | 1.1 | 0.2 |  |  |  |  | 
 |  |  | CN(C)C(=O)c1cc2cnc(Nc3ccc(N4CCNCC4)cn3)nc2n1C1CCCC1 [RIBOCICLIB] |  |  |  |  |  |  |  |  |  | 45.66 | 90.85 | 1.2 | 28.79 | 0.3
